The values that follow come from publication PMC5060010 (ACS chemical biology, 2013).

Series [1] deals with mu/delta opioid receptors (Homo sapiens, UniProt P35372+P41143). It counts as cell-based. The settings on record: mu/delta HEK-293 cells. A digest of the protocol:
(§1)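 Calcium release measured in HEK-293 cells stably expressing mu, or both mu and delta, opioid receptors. The dual-transfected cells came from an outside lab, and cDNA for the chimeric Gα subunit Δ6-Gαqi4-myr was used. Signal was read as fluorescence in relative fluorescence units, giving EC50 and ΔRFU. Where a mu agonist and a delta antagonist were combined, they were co-administered at equimolar levels rather than given as a pretreatment.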

The next series deals with mu opioid receptors (Homo sapiens, UniProt P35372). It counts as cell-based. The note with it: mu HEK-293 cells. In short, it runs like this: as §1
Sequence of mu opioid receptors (P35372 whole entry): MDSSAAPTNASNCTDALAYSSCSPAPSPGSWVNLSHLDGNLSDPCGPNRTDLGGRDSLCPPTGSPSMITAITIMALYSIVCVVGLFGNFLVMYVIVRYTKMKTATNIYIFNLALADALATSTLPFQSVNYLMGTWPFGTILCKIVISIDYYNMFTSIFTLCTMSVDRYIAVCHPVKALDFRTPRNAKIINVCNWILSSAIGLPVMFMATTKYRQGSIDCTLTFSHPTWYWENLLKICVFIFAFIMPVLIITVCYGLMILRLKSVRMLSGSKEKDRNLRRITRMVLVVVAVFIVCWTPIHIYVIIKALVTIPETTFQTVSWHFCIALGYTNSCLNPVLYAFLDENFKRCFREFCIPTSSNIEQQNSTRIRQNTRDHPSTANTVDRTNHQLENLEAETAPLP
The conditions of series [2]: cited from earlier work.
The target of another series is mu-delta heteromer (Homo sapiens, UniProt P35372+P41143). The series can be described thus: immunocytochemical trafficking. Format: cell-based. The note with it: ligand 1 μM, 30 minutes at 37°C, HEK-293 cells with FL-mu and HA-delta.
Sequence of mu-delta heteromer (P35372 whole entry): as above
Sequence of mu-delta heteromer (P41143 whole entry): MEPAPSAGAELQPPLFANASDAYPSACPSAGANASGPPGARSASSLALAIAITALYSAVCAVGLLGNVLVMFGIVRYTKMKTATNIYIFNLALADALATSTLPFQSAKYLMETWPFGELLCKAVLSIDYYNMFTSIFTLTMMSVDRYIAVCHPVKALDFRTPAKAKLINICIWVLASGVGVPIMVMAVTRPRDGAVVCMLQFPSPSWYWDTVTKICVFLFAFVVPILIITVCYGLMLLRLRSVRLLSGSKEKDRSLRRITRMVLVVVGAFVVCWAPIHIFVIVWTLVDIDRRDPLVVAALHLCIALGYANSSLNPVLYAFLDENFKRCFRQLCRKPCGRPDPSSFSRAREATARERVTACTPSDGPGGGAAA
For series [3] the following is noted: cited from earlier work. This is another data set of the same source.

pEC50: −log10 of the molar value.

Sequence of mu/delta opioid receptors (P35372 whole entry): as the sequence (P35372 whole entry) above
Sequence of mu/delta opioid receptors (P41143 whole entry): as the sequence (P41143 whole entry) above

Turning to `CN1CC[C@]23c4c5ccc(O)c4O[C@H]2[C@H](NC(=O)COCC(=O)NCCCCCCCNC(=O)COCC(=O)Nc2cccc4c6c([nH]c24)[C@@H]2Oc4c(O)ccc7c4[C@@]24CCN(CC2CC2)[C@@H](C7)[C@]4(O)C6)CC[C@@]3(O)[C@H]1C5` [MDAN-21], the “calcium release ΔRFU” value worked out at 468 RFU in series [1] and 420 RFU at mu opioid receptors. Also, the figures for the pEC50 (in series [1] (read-out: calcium release EC50); at mu opioid receptors (read-out: calcium release EC50)) were 6.39 and 6.07, respectively. The place preference result in series [2] is “without tolerance, physical dependence, or place preference”. In addition, at mu-delta heteromer, the “internalization of mu and delta cell-surface opioid receptors” value was “did not produce significant internalization”. Besides, the antinociception result in series [3] is on record as “potent antinociception”. In series [3], the physical dependence result is reported as “without tolerance, physical dependence, or place preference”. Further, in series [3] (mice), the tolerance entry is “does not produce tolerance”.

As usually defined, the pEC50 is the negative decadic logarithm of the EC50, by convention in mol/L.
